This is an account of results in ChEMBL document CHEMBL1151853, “Synthesis, configurational stability and stereochemical biological evaluations of (S)- and (R)-5-hydroxythalidomides” (Bioorg Med Chem Lett, 2009).

A word on the half-life: it is the time in which the quantity being followed falls by half.

Data set [1] in a line: Cytotoxicity against human HS-Sultan cells assessed as cell viability at 100 ug/ml after 72 hrs by MTT assay. Type of data set: functional. As to conditions: read-out: Activity.
Data set [2] deals with IM-9. Description: Cytotoxicity against human IM9 cells assessed as cell viability at 100 ug/ml after 72 hrs by MTT assay. Type of data set: functional. As to conditions: IM-9, 72 h, read-out: Activity.
Data set [3] in a line: Stability assessed as half life at pH 8.78. The data set is classed as physicochemical. Particulars: buffer.
The nature of data set [4]: Stability assessed as half life at pH 7.23. Type of data set: physicochemical. As to conditions: buffer.
The subject of data set [5] is MCF7. Description: Cytotoxicity against human MCF7 cells assessed as cell viability at 100 ug/ml after 72 hrs by MTT assay. Type of data set: functional. Particulars: MCF7, 72 h, read-out: Activity.
Data set [6] deals with KB. Description: Cytotoxicity against human KB cells assessed as cell viability at 100 ug/ml after 72 hrs by MTT assay. The data set is classed as functional. Particulars: read-out: Activity. A general note: Formazan colour is commonly taken as a measure of viable cells.
Data set [7] in a line: Stability assessed as half life at pH 6.24. The data set is classed as physicochemical. As to conditions: buffer.
Data set [8] has as its system HUVEC. Description: Antiangiogenic activity against VEGF-induced HUVEC assessed as tube area at 100 uM after 11 days by BCIP/NBT visualization assay. Type of data set: functional, Homo sapiens. The essentials: (§1)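 HUVECs co-cultured with fibroblasts (angiogenesis kit) grown with test drug at 30 or 100 μM plus VEGF-A 10 ng/ml for 11 days. Fixed in 70% ethanol, then mouse anti-human CD31 (1:4000, 1 h, 37 °C) and AP-conjugated goat anti-mouse IgG (1:500, 1 h, 37 °C), developed with BCIP/NBT. Mean ± S.E.M.; VEGF n = 9, VEGF + compound n = 3; Dunnett's test versus VEGF.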

Data set [9] relates to HUVEC. Description: Antiangiogenic activity against VEGF-induced HUVEC assessed as tube length at 100 uM after 11 days after 11 days by BCIP/NBT visualization assay. Type of data set: functional, cell-based. Particulars: Homo sapiens. The essentials:
as §1

Data set [10] deals with HUVEC. Description: Antiangiogenic activity against VEGF-induced HUVEC assessed as tube joint at 100 uM after 11 days after 11 days by BCIP/NBT visualization assay. The data set is classed as functional, cell-based. As to conditions: Homo sapiens. The essentials:
as §1

For data set [11], the system named is HUVEC. Description: Antiangiogenic activity against VEGF-induced HUVEC assessed as tube path at 100 uM after 11 days after 11 days by BCIP/NBT visualization assay. The data set is classed as functional, cell-based. Particulars: Homo sapiens. The essentials: as §1

Calls of active or inactive are those of the source. The rule behind the calls is not given here.

`O=C1CC[C@H](N2C(=O)c3ccccc3C2=O)C(=O)N1`: the viability at 100 µg/mL in data set [1] was 88.6%; in data set [2], 93.5%; in data set [5], 81.3%; in data set [6], 95.6%. Further, the half-life in data set [3] was 2.6 h; in data set [4], 5.1 h; in data set [7], 27.8 h. Also, the Activity in data set [8] is recorded as less than 60%.
On to `O=C1CCC(N2C(=O)c3ccccc3C2=O)C(=O)N1` (racemic) [THALIDOMIDE], for which the viability at 100 µg/mL amounted to 85.9% in [1], 107% in data set [2], 86.5% in data set [5] and 92.2% in data set [6]. Also, the result in data set [9], in data set [10] and in data set [11] was inactive. Further, the Activity in [8] is less than 60%.
Consider `O=C1CC[C@@H](N2C(=O)c3ccccc3C2=O)C(=O)N1`, for which the viability at 100 µg/mL was found to be 75.6% in [1], 87.1% in [2], 89.8% in data set [5] and 96.9% in [6]. Further, the outcome in data set [9], in data set [10] and in data set [11] was inactive. Also, the Activity in data set [8] is recorded as greater than 70%.
